Experiment [1] concerns HeLa. The experiment is described as follows: Induction of mitochondrial membrane depolarization in human HeLa cells transfected with YFP-Parkin assessed as prevention of niclosamide induced mitochondrial membrane potential loss at 50 uM preincubated for 24 hrs followed by niclosamide stimulation and measured after 1 hr by Hoechst 33258 staining based immunofluorescence analysis. The class given is functional, cell-based. Conditions: time 25.0 hrs. A digest of the protocol: (§1)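 Mitochondrial membrane potential was read in YFP-Parkin HeLa cells pretreated with 50 μM compound for 24 h, then given 10 μM niclosamide or CCCP for 1 h. Medium was replaced with 5 nM TMRM plus Hoechst for 30 min at 37 °C in the dark. After a PBS wash, live cells were imaged by confocal microscopy at 37 °C, 5% CO2.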

The subject of experiment [2] is HeLa. The experiment is described as follows: Inhibition of ubiquitin phosphorylation in CCCP stimulated human HeLa cells overexpressing Parkin assessed as reduction in CCCP-induced ubiquitin phosphorylation at serine 65 at 50 uM preincubated for 24 hrs followed by CCCP stimulation for 3 hr by Western blot analysis. Format: cell-based. As to conditions: time 27.0 hrs. A digest of the protocol:
(§2)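 Parkin-transfected HeLa cells received 50 μM compound for 24 h. They were then either lysed directly or given 10 μM CCCP for 3 h before lysis. Lysates were immunoblotted for Ser65-phosphorylated ubiquitin, OPA1 cleavage and GAPDH. Untreated transfected and untransfected cells served as references.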

Experiment [3] has as its system MEF. The experiment is described as follows: Induction of mitophagy in PINK1 knockout mouse immortalized MEF cells overexpressing HA-tagged Parkin assessed as increase in mitophagy at 5 uM incubated for 16 hrs by flow cytometry analysis. The class given is functional, cell-based. A digest of the protocol:
(§3)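 Immortalised MEFs from PINK1 WT or KO mito-QC littermate embryos, overexpressing HA-Parkin, were treated for 16 h. Cells were trypsinised, fixed in 3.7% formaldehyde/200 mM HEPES pH 7.0 and analysed by flow cytometry (≥2 × 10^4 cells). Living cells were gated on scatter, and the untreated-condition gate was applied to all conditions. Percent cells undergoing mitophagy was taken from the GFP/mCherry ratio; n = 3, two-way ANOVA with Sidak test.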
(In general: Flow cytometry measures light scatter and fluorescence of single cells or particles in a stream.)

The target of experiment [4] is Serine/threonine-protein kinase PINK1, mitochondrial (Homo sapiens) (UniProt Q9BXM7). The experiment is described as follows: Activation of human PINK1 in human HeLa cells overexpressing Parkin assessed as phosphorylation of ubiquitin at serine 65 at 50 uM and measured after 24 hr by Western blot analysis. The class given is cell-based. In short, it runs like this:
as §2
In general terms: Immunoblotting shows a protein as a band on a membrane.

Experiment [5] deals with T1, Serine/threonine-protein kinase Pink1, mitochondrial (Tribolium castaneum) (UniProt D6WMX4).
T1 sequence (whole entry): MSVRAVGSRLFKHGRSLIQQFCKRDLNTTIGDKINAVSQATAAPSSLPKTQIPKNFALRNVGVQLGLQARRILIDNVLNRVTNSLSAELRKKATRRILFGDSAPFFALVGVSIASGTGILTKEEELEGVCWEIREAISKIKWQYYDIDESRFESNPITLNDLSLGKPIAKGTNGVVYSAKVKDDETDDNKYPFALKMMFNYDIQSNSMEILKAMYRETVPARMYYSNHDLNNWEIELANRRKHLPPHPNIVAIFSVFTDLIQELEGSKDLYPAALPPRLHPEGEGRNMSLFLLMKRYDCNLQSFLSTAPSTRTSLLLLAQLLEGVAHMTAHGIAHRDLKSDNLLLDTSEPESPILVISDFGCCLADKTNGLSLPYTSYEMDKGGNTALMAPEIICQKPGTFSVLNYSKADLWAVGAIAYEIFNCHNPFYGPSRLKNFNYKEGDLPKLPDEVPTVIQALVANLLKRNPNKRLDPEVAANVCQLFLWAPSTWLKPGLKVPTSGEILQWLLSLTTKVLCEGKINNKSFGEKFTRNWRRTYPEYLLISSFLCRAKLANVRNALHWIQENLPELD
The experiment is described as follows: Inhibition of recombinant Tribolium castaneum PINK1 using human ubiquitin as substrate assessed as substrate phosphorylation upto 100 uM.

For experiment [6], the system named is HeLa. The experiment is described as follows: Inhibition of niclosamide-induced ubiquitin phosphorylation at serine 65 residue in human HeLa cells transfected with YFP-Parkin at 50 uM preincubated for 24 hrs followed by niclosamide stimulation and measured after 1 hr hr by Western blot analysis. Format: cell-based. Conditions: time 25.0 hrs. In short, it runs like this: (§4)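 YFP-Parkin-transfected HeLa cells were pretreated with 50 μM compound (24 h per legend, 23 h per methods), then given 10 μM CCCP or niclosamide for 1 h. Lysis used AP buffer (Tris pH 7.5, IGEPAL, protease/phosphatase inhibitors). Blots were on PVDF, milk-blocked, primary antibody overnight at 4 °C, HRP detection; probed for pUb, LC3B-I/-II and α-tubulin.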

In experiment [7] the test system is HeLa. The experiment is described as follows: Induction of mitophagy in human HeLa cells transfected with YFP-Parkin assessed as effect on Parkin localization at 50 uM incubated for 24 hrs by Hoechst 33258 staining based immunofluorescence analysis. The class given is functional, cell-based. A digest of the protocol: (§5)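 YFP-Parkin-transfected HeLa cells were left untreated or exposed to 50 μM compound alone for 24 h. Cells were PFA-fixed, Triton-permeabilised and immunostained for pSer65-Ub and TOM20 with Hoechst. Confocal imaging assessed mitochondrial fragmentation, YFP-Parkin localisation and ubiquitin phosphorylation.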

Experiment [8] concerns HeLa. The experiment is described as follows: Inhibition of CCCP-induced ubiquitin phosphorylation at serine 65 residue in human HeLa cells transfected with YFP-Parkin at 50 uM preincubated for 24 hrs followed by CCCP stimulation and measured after 1 hr hr by Western blot analysis. Format: cell-based. As to conditions: time 25.0 hrs. In short, it runs like this: as §4
Experiment [9] concerns the target T1, Serine/threonine-protein kinase Pink1, mitochondrial (Tribolium castaneum). The experiment is described as follows: Inhibition of recombinant Tribolium castaneum PINK1 using human Parkin as substrate assessed as substrate phosphorylation upto 100 uM.
Experiment [10] concerns HeLa. The experiment is described as follows: Induction of mitochondrial membrane depolarization in human HeLa cells overexpressing Parkin assessed as inhibition of niclosamide-induced OPA1 cleavage at 50 uM preincubated for 24 hrs followed by niclosamide stimulation and measured after 3 hrs by Western blot analysis. The class given is functional, cell-based. As to conditions: time 27.0 hrs.

In experiment [11] the test system is HeLa. The experiment is described as follows: Induction of mitophagy in human HeLa cells transfected with YFP-Parkin assessed as effect on mitochondrial fragmentation at 50 uM incubated for 24 hrs by Hoechst 33258 staining based immunofluorescence analysis. The class given is functional, cell-based. In short, it runs like this:
as §5

For experiment [12], the system named is HeLa. The experiment is described as follows: Inhibition of CCCP-induced ubiquitin phosphorylation at serine 65 residue in human HeLa cells transfected with YFP-Parkin at 50 uM preincubated for 24 hrs followed by CCCP stimulation and measured after 1 hr hr by Hoechst 33258 staining based immunofluorescence analysis. The class given is cell-based. As to conditions: time 25.0 hrs. In short, it runs like this:
(§6)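 YFP-Parkin HeLa cells were pretreated with 50 μM compound for 24 h, then given 10 μM CCCP or niclosamide for 1 h. Cells were fixed in chilled 4% PFA, permeabilised with 0.1% Triton, blocked in BSA, then immunostained overnight at 4 °C for pSer65-Ub and TOM20 with Hoechst. YFP-Parkin was imaged by confocal microscopy (40× oil). pUb mitochondrial localisation was quantified from images.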

Experiment [13] deals with MEF. The experiment is described as follows: Induction of mitophagy in wild-type PINK1 harboring mouse immortalized MEF cells overexpressing HA-tagged Parkin assessed as increase in mitophagy at 5 uM incubated for 16 hrs by flow cytometry analysis. Format: functional, cell-based. A digest of the protocol: as §3
The test system of experiment [14] is HeLa. The experiment is described as follows: Inhibition of niclosamide-induced ubiquitin phosphorylation at serine 65 residue in human HeLa cells transfected with YFP-Parkin at 50 uM preincubated for 24 hrs followed by niclosamide stimulation and measured after 1 hr hr by Hoechst 33258 staining based immunofluorescence analysis. As to conditions: time 25.0 hrs. Format: cell-based. In short, it runs like this:
as §6

In experiment [15] the test system is HeLa. The experiment is described as follows: Induction of mitochondrial membrane depolarization in human HeLa cells transfected with YFP-Parkin assessed as prevention of CCCP induced mitochondrial membrane potential loss at 50 uM preincubated for 24 hrs followed by CCCP stimulation and measured after 1 hr by Hoechst 33258 staining based immunofluorescence analysis. Format: functional, cell-based. As to conditions: time 25.0 hrs. A digest of the protocol:
as §1

The subject of experiment [16] is HeLa. The experiment is described as follows: Induction of mitochondrial membrane depolarization in human HeLa cells overexpressing Parkin assessed as inhibition of CCCP-induced OPA1 cleavage at 50 uM preincubated for 24 hrs followed by CCCP stimulation and measured after 3 hrs by Western blot analysis. Format: functional, cell-based. Conditions: time 27.0 hrs. In short, it runs like this:
as §2

The subject of experiment [17] is HeLa. The experiment is described as follows: Induction of mitophagy in YFP-Parkin-transfected human HeLa cells assessed as effect on ubiquitin phosphorylation at 50 uM incubated for 24 hrs by Hoechst 33258 staining based immunofluorescence analysis. Format: functional, cell-based. A digest of the protocol: as §5

This passage reports Activity and inhibition results from ChEMBL document CHEMBL5352504, “PINK1-Dependent Mitophagy Inhibits Elevated Ubiquitin Phosphorylation Caused by Mitochondrial Damage” (J Med Chem, 2023).

Calls of active or inactive are those of the source. No cut-off for these calls is given here.

Serine/threonine-protein kinase PINK1, mitochondrial (Homo sapiens), sequence (Q9BXM7 whole entry): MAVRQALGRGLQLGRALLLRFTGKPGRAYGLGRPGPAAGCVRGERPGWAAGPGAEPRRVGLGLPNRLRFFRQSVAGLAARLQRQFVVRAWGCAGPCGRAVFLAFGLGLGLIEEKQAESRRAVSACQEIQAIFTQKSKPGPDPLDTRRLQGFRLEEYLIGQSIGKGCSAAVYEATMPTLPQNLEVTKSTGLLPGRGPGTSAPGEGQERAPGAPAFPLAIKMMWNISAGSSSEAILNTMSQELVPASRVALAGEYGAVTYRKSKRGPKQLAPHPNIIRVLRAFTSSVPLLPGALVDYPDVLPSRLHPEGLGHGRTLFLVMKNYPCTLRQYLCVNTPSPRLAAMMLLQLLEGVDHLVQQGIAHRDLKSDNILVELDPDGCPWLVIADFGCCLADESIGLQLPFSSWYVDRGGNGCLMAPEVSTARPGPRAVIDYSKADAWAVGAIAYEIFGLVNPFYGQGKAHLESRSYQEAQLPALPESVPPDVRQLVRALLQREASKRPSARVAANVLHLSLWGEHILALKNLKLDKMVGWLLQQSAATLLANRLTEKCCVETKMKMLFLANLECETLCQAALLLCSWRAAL

Consider `OC[C@H]1O[C@@H](n2cnc3c(NCc4ccco4)ncnc32)[C@H](O)[C@@H]1O`, for which the outcome (in the experiment with HeLa [1]; with MEF [3]; in experiment [4]; in the experiment with HeLa [7]; in the experiment with HeLa [11]; in the experiment with HeLa [15]) was inactive. In the experiment on HeLa [17], the result was inactive. In addition, the inhibition entry in the experiment on HeLa [2], in the experiment with HeLa [6], in the experiment on HeLa [8], with HeLa [12] and in the experiment on HeLa [14] was “Active” throughout. In addition, the inhibition entry (in [5]; in [9]; with HeLa [10]; in the experiment with HeLa [16]) was “inactive” each time. Further, in the experiment on MEF [13], the result was Active.
